This is an account of results in ChEMBL document CHEMBL1123227, “Tricyclic epines. Novel (E)- and (Z)-11H-dibenz[b,e]azepines as potential central nervous system agents. Variation of the basic side chain” (1986).

Type in all cases: functional
Experiment [1] is filed under the species Rattus norvegicus. Kind of experiment: Compound was tested or the anti-tryptamine activity in rats. In outline:
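Rats were challenged with tryptamine hydrochloride (16 mg/kg iv), with test substances given ip 30 min beforehand. Activity was scored as absence of clonic front paw movements over a 5 min observation after tryptamine. ED50 was the dose preventing the symptom in half the animals, determined by Probit analysis.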

Experiment [2] is filed under the species Mus musculus. Kind of experiment: Anticholinergic activity relative with respect to clozapine.
Experiment [3] is filed under the species Rattus norvegicus. Kind of experiment: Compound was tested or the anti-tryptamine activity in rats relative with respect to clozapine. An outline of the steps:
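Rats dosed ip 30 min before tryptamine hydrochloride 16 mg/kg iv. Effect means front paw clonic movements absent over 5 min observation after tryptamine. ED50 is the dose preventing the symptom in half the animals (Probit analysis); relative activity referenced to clozapine.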

The species named for experiment [4] is Mus musculus. As to the kind of experiment: Sedative activity relative with respect to clozapine.
For another experiment, the species on record is Oryctolagus cuniculus. Kind of experiment: Compound was tested for the muscle-relaxing activity in rabbits. An outline of the steps:
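Muscle electrical activity during contraction was recorded and pulses were counted. A 5 s extension was repeated every 1 min. Once pulse counts were constant (control value), the substance was given iv, and post-dose pulses were related to that value. Four to six animals were used per dose. ED50 was the dose halving muscle activity from the initial value.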

Experiment [5] is filed under the species Mus musculus. Kind of experiment: Sedative activity in mice.
The species named for experiment [6] is Rattus norvegicus. Kind of experiment: Compound was tested for the apomorphine antagonistic activity in rats expressed as relative activity. An outline of the steps:
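Female Sprague–Dawley rats, groups of four to six. Oral dosing 90 min before apomorphine 1.5 mg/kg sc. Jaw movements recorded via implanted electrodes (mandibulogram).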

The species entered for experiment [7] is Mus musculus. As to the kind of experiment: Anticholinergic activity in mice. An outline of the steps:
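Groups of 10 female NMRI mice received a lethal dose of physostigmine (0.825 mg/kg sc). Test substances were given orally 30 min before the physostigmine.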

By ED50 is commonly meant the dose at which the effect has come halfway, by size or by number of responders. As for `CN1CCN(C2=Nc3ccccc3/C(=C\C#N)c3ccccc32)CC1`, the ED50 in the experiment filed under Rattus norvegicus [1] was 32 mg/kg; in the experiment filed under Oryctolagus cuniculus it was about 1 mg/kg. Moreover, the Relative activity is on record as 3 in the experiment listed under Mus musculus [2], 0.16 in the experiment listed under Rattus norvegicus [3] and under 0.2 in the experiment filed under Mus musculus [4].
Turning to `Cc1ccc2c(c1)N=C(N1CCN(C)CC1)c1ccccc1C2=CC#N`, the ED50 was 6 mg/kg in the experiment filed under Rattus norvegicus [1], 0.8 mg/kg in the experiment listed under Mus musculus [5] and 0.028 mg/kg in the experiment filed under Oryctolagus cuniculus. For the same molecule, the Relative activity in the experiment listed under Mus musculus [2] was found to be 0.45; in the experiment filed under Rattus norvegicus [3], 0.83; in the experiment listed under Mus musculus [4], 5.9.
On to `CN1CCN(C2=Nc3cc(Cl)ccc3Nc3ccccc32)CC1` [CLOZAPINE], for which the ED50 in the experiment filed under Rattus norvegicus [1] came to 5 mg/kg; in the experiment listed under Oryctolagus cuniculus it was 0.028 mg/kg. The Relative activity in the experiment filed under Mus musculus [2], in the experiment listed under Rattus norvegicus [6], in the experiment listed under Rattus norvegicus [3] and in the experiment listed under Mus musculus [4] was 1 in each case.
With `CN1CCN(C2=Nc3ccccc3/C(=C/C#N)c3ccccc32)CC1`, the ED50 in the experiment listed under Rattus norvegicus [1] amounted to 79 mg/kg; in the experiment listed under Oryctolagus cuniculus, 0.046 mg/kg. The Relative activity in the experiment filed under Mus musculus [2] turned out to be 0.81; in the experiment listed under Rattus norvegicus [3], 0.06.
In the case of `Cc1ccc2c(c1)N=C(N1CCN(C)CC1)c1ccccc1/C2=C\C#N`, the ED50 was 10 mg/kg in the experiment filed under Rattus norvegicus [1], about 100 mg/kg in the experiment filed under Mus musculus [7] and 0.014 mg/kg in the experiment listed under Oryctolagus cuniculus. Also, in the experiment filed under Rattus norvegicus [3], the Relative activity was found to be 0.5.
With `Cc1ccc2c(c1)N=C(N1CCN(C)CC1)c1ccccc1/C2=C/C#N`, the ED50 in the experiment listed under Rattus norvegicus [1] came out at 51 mg/kg; in the experiment listed under Mus musculus [5] it was 33.6 mg/kg; in the experiment listed under Oryctolagus cuniculus it was 0.25 mg/kg. This molecule registered a Relative activity in the experiment filed under Rattus norvegicus [3] of 0.1.
